Tested on: HEK-293T
Assay: Multiplex assay against HEK293T
Format: toxicity, cell-based
Details: human
Summary of the method: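 Per cents of healthy-nucleus cells form the tubulin, mitochondrial-mass and membrane-permeability phenotype values. Live cells were stained at seeding with Hoechst33342, BioTracker Green Microtubule Cytoskeleton Dye, MitoTracker Red and Annexin V Alexa Fluor 680. After compound addition they were imaged on a CQ1 microscope at 37°C and 5% CO2, and CellPathfinder machine-learning gating split them into Hoechst high-intensity objects or normal cells, normal cells into healthy, pyknosed or fragmented nuclei, and pyknosed cells into mitotic or apoptotic.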

[1] = 12 h, 1 µM, compound concentration 1 uM, replicate 1
[2] = 12 h, 1 µM, compound concentration 1 uM, replicate 2
[3] = 12 h, 10 µM, compound concentration 10 uM, replicate 1
[4] = 12 h, 10 µM, compound concentration 10 uM, replicate 2
[5] = 24 h, 1 µM, compound concentration 1 uM, replicate 1
[6] = 24 h, 1 µM, compound concentration 1 uM, replicate 2
[7] = 24 h, 10 µM, compound concentration 10 uM, replicate 1
[8] = 24 h, 10 µM, compound concentration 10 uM, replicate 2
[9] = 48 h, 1 µM, compound concentration 1 uM, replicate 1
[10] = 48 h, 1 µM, compound concentration 1 uM, replicate 2
[11] = 48 h, 10 µM, compound concentration 10 uM, replicate 1
[12] = 48 h, 10 µM, compound concentration 10 uM, replicate 2

## CN1C[C@H](C(=O)N[C@]2(C)O[C@@]3(O)[C@@H]4CCCN4C(=O)[C@H](Cc4ccccc4)N3C2=O)C[C@@H]2c3cccc4[nH]cc(c34)C[C@H]21.CS(=O)(=O)O [DIHYDROERGOTAMINE MESYLATE]
[1]
  Population Apoptotic (%): 38%
  Population Fragmented Nuclei (%): 6%
  Population Healthy Nuclei (%): 84%
  Population Hoechst High Intensity Objects (%): 5%
  Population Membrane Permeable-Phenotype (%): 0%
  Population Mitochondria Different-Phenotype (%): 41%
  Population Mitotic Cells (%): 61%
  Population Normal (%): 94%
  Population Pyknosed Nuclei (%): 8%
  Population Tubulin-Different-Phenotype (%): 26%
  Total Cell Count: 418
[2]
  Population Apoptotic (%): 46%
  Population Fragmented Nuclei (%): 3%
  Population Healthy Nuclei (%): 81%
  Population Mitochondria Different-Phenotype (%): 65%
  Population Mitotic Cells (%): 53%
  Population Pyknosed Nuclei (%): 14%
  Population Tubulin-Different-Phenotype (%): 17%
  Total Cell Count: 285
[3]
  Population Apoptotic (%): 31%
  Population Fragmented Nuclei (%): 7%
  Population Healthy Nuclei (%): 76%
  Population Hoechst High Intensity Objects (%): 9%
  Population Membrane Permeable-Phenotype (%): 0%
  Population Mitochondria Different-Phenotype (%): 48%
  Population Mitotic Cells (%): 68%
  Population Normal (%): 90%
  Population Pyknosed Nuclei (%): 15%
  Population Tubulin-Different-Phenotype (%): 29%
  Total Cell Count: 403
[4]
  Population Apoptotic (%): 53%
  Population Fragmented Nuclei (%): 5%
  Population Healthy Nuclei (%): 80%
  Population Hoechst High Intensity Objects (%): 11%
  Population Mitochondria Different-Phenotype (%): 61%
  Population Mitotic Cells (%): 46%
  Population Normal (%): 88%
  Population Pyknosed Nuclei (%): 13%
  Population Tubulin-Different-Phenotype (%): 23%
  Total Cell Count: 435
[5]
  Population Apoptotic (%): 28%
  Population Fragmented Nuclei (%): 9%
  Population Healthy Nuclei (%): 80%
  Population Hoechst High Intensity Objects (%): 4%
  Population Membrane Permeable-Phenotype (%): 0%
  Population Mitochondria Different-Phenotype (%): 28%
  Population Mitotic Cells (%): 71%
  Population Normal (%): 95%
  Population Pyknosed Nuclei (%): 9%
  Population Tubulin-Different-Phenotype (%): 20%
  Total Cell Count: 621
[6]
  Population Apoptotic (%): 51%
  Population Fragmented Nuclei (%): 7%
  Population Healthy Nuclei (%): 84%
  Population Hoechst High Intensity Objects (%): 3%
  Population Mitochondria Different-Phenotype (%): 41%
  Population Mitotic Cells (%): 48%
  Population Normal (%): 96%
  Population Pyknosed Nuclei (%): 8%
  Population Tubulin-Different-Phenotype (%): 12%
  Total Cell Count: 341
[7]
  Population Apoptotic (%): 27%
  Population Fragmented Nuclei (%): 10%
  Population Healthy Nuclei (%): 76%
  Population Hoechst High Intensity Objects (%): 5%
  Population Membrane Permeable-Phenotype (%): 0%
  Population Mitochondria Different-Phenotype (%): 33%
  Population Mitotic Cells (%): 72%
  Population Normal (%): 94%
  Population Pyknosed Nuclei (%): 13%
  Population Tubulin-Different-Phenotype (%): 26%
  Total Cell Count: 480
[8]
  Population Apoptotic (%): 32%
  Population Fragmented Nuclei (%): 9%
  Population Healthy Nuclei (%): 84%
  Population Hoechst High Intensity Objects (%): 6%
  Population Mitochondria Different-Phenotype (%): 39%
  Population Mitotic Cells (%): 67%
  Population Normal (%): 93%
  Population Pyknosed Nuclei (%): 6%
  Population Tubulin-Different-Phenotype (%): 16%
  Total Cell Count: 567
[9]
  Population Apoptotic (%): 29%
  Population Fragmented Nuclei (%): 14%
  Population Healthy Nuclei (%): 78%
  Population Hoechst High Intensity Objects (%): 2%
  Population Membrane Permeable-Phenotype (%): 1%
  Population Mitochondria Different-Phenotype (%): 17%
  Population Mitotic Cells (%): 70%
  Population Normal (%): 97%
  Population Pyknosed Nuclei (%): 6%
  Population Tubulin-Different-Phenotype (%): 11%
  Total Cell Count: 1011
[10]
  Population Apoptotic (%): 28%
  Population Fragmented Nuclei (%): 12%
  Population Healthy Nuclei (%): 82%
  Population Membrane Permeable-Phenotype (%): 0%
  Population Mitochondria Different-Phenotype (%): 23%
  Population Mitotic Cells (%): 71%
  Population Pyknosed Nuclei (%): 5%
  Population Tubulin-Different-Phenotype (%): 9%
  Total Cell Count: 524
[11]
  Population Apoptotic (%): 22%
  Population Fragmented Nuclei (%): 15%
  Population Healthy Nuclei (%): 76%
  Population Hoechst High Intensity Objects (%): 2%
  Population Membrane Permeable-Phenotype (%): 0%
  Population Mitochondria Different-Phenotype (%): 20%
  Population Mitotic Cells (%): 77%
  Population Normal (%): 97%
  Population Pyknosed Nuclei (%): 7%
  Population Tubulin-Different-Phenotype (%): 12%
  Total Cell Count: 778
[12]
  Population Apoptotic (%): 31%
  Population Healthy Nuclei (%): 77%
  Population Hoechst High Intensity Objects (%): 1%
  Population Mitochondria Different-Phenotype (%): 21%
  Population Mitotic Cells (%): 68%
  Population Normal (%): 98%
  Population Pyknosed Nuclei (%): 6%
  Population Tubulin-Different-Phenotype (%): 11%
  Total Cell Count: 793
